Results of several laboratories.
Lines come from different studies, so protocols differ.
KIT A829P: Mast/stem cell growth factor receptor Kit (KIT, Homo sapiens, UniProt P10721, A829P)
KIT T670I/V559D: Mast/stem cell growth factor receptor Kit (KIT, Homo sapiens, UniProt P10721, T670I/V559D)
KIT V559D/V654A: Mast/stem cell growth factor receptor Kit (KIT, Homo sapiens, UniProt P10721, V559D/V654A)
KIT L576P: Mast/stem cell growth factor receptor Kit (KIT, Homo sapiens, UniProt P10721, L576P)
KIT D816V: Mast/stem cell growth factor receptor Kit (KIT, Homo sapiens, UniProt P10721, D816V)
KIT autoinhibited: Mast/stem cell growth factor receptor Kit, autoinhibited (KIT, Homo sapiens, UniProt P10721)

SMILES	target	assay	conditions	remaining binding [%]
C[C@H]1CCN(c2nccc(-c3cnn4ncccc34)n2)C1	KIT A829P	binding	1 µM	83
Cc1cnc(Nc2ccc(C(=O)N3CCC(N4CCCC4)CC3)cc2)nc1-c1cc2ccccc2s1	KIT T670I/V559D	binding, competition with immobilised ligand	1 µM	10
CO[C@@H](C)c1c(Nc2ccc([C@@H](N(C)C(=O)C3CCS(=O)(=O)CC3)C(F)(F)F)cc2)cnc2cc(Cl)nn12	KIT T670I/V559D	cell-free assay, competition with immobilised ligand	1 µM	82
c1cncc(-c2cccc(Nc3nccc(NC4CCCCC4)n3)c2)c1	Mast/stem cell growth factor receptor Kit (KIT, Homo sapiens, UniProt P10721, D816H)	binding, competition with immobilised ligand	10 µM	13
CNC(=O)[C@@H]1CC[C@@H](n2c(-c3ccc4cnccc4c3)nc3ccc(C(=O)NCc4cccc(C(N)=O)c4)cc32)C1	KIT V559D/V654A	binding, competition with immobilised ligand	1 µM	96
O=C(c1ccc(Nc2ncc(Cl)c(-c3ccc(Cl)s3)n2)cc1)N1CCC(N2CCCC2)CC1	KIT A829P	binding, competition with immobilised ligand	1 µM	4.3
CN(c1nccc(-c2cnn3ncccc23)n1)C1CC1	KIT L576P	binding	1 µM	100
CC(=O)N1CCC(c2ccc(C(=O)NC3=NCCN3)cc2C(F)(F)F)CC1	KIT D816V	cell-free assay, competition with immobilised ligand	1 µM	91
CC1CCCN1c1nccc(-c2cnn3ncccc23)n1 (stereo not shown)	KIT V559D/V654A	binding	1 µM	100
C[C@@H](c1ccc(-n2cnc3c(N)ncnc32)cc1)N1CCc2nn(C)c(Cc3ccccc3)c2C1=O	KIT V559D/V654A	binding, competition with immobilised ligand	0.1 µM	78
O=C(Nc1c[nH]nc1C(=O)NC1CCNCC1)c1cc(F)cc(F)c1	KIT autoinhibited	binding, competition with immobilised ligand	1 µM	82
C=CC(=O)N1CCC(C(=O)NCC(=O)N2CCN(c3nc(-c4cnc(N)nc4C(F)F)nc(N4CCOCC4)n3)CC2)CC1	KIT T670I/V559D	binding, competition with immobilised ligand	1 µM	82
N#Cc1ccccc1CSc1nnc2c(n1)[nH]c1ccccc12	Mast/stem cell growth factor receptor Kit (KIT, Homo sapiens, UniProt P10721)	binding, competition with immobilised ligand	10 µM	100
COc1cnc(Nc2cccc(S(N)(=O)=O)c2)nc1N1CCN(c2ccccc2)C(=O)C1	KIT V559D/V654A	binding, competition with immobilised ligand	1 µM	97
O=C(Nc1cccnn1)N1CCC(=Cc2cccc(Oc3ccc(C(F)(F)F)cn3)c2)CC1	KIT A829P	cell-free assay, competition with immobilised ligand	1 µM	96
Cc1cnn2ncc(-c3ccnc(N(C)C)n3)c2c1	KIT D816V	binding	1 µM	100
CN1CCN(c2ccc(Nc3nccc(-c4ccccc4)n3)cc2C(F)(F)F)CC1	KIT L576P	binding	10 µM	0.45

SMILES	target	assay	conditions	remaining binding [%]
O=C(c1ccc(Nc2ncc(Cl)c(-c3cc4ccccc4s3)n2)cc1)N1CCC(N2CCCC2)CC1	KIT L576P	binding, competition with immobilised ligand	1 µM	4.5
N[C@H]1CCN(c2nccc(-c3cnn4ncccc34)n2)C1	Mast/stem cell growth factor receptor Kit (KIT, Homo sapiens, UniProt P10721, V559D)	binding	1 µM	87
CN1CCN(c2ccc(Nc3nccc(-c4cccc([N+](=O)[O-])c4)n3)cc2C(F)(F)F)CC1	KIT D816V	binding	10 µM	1.1
O=C(NCC1CCOCC1)c1n[nH]cc1NC(=O)c1c(F)cccc1F	KIT autoinhibited	binding, competition with immobilised ligand	1 µM	100
O=C(Nc1cccnn1)N1CC(C/C=C/c2cncc(Oc3ccc(C(F)(F)F)cn3)n2)C1	KIT D816V	cell-free assay, competition with immobilised ligand	1 µM	100
O=C(NCCCN1CCOCC1)c1ccc(Nc2ncc(Cl)c(-c3ccc(Cl)s3)n2)cc1	KIT A829P	binding, competition with immobilised ligand	1 µM	16
NS(=O)(=O)c1cc(NC(=O)C2(c3ccccc3Cl)CC2)ccc1Oc1cccc(Cl)c1	KIT A829P	cell-free assay, competition with immobilised ligand	1 µM	69
CN(C)c1nccc(-c2cnc3ncccn23)n1	KIT V559D/V654A	binding	1 µM	100
COc1ncc2cc3ccccc3nc2c1C#N	KIT A829P	cell-free assay, competition with immobilised ligand	5 µM	100
COc1cnc(Nc2cccc(S(N)(=O)=O)c2)nc1N1CCN(c2ccccc2)CC1	KIT A829P	binding, competition with immobilised ligand	1 µM	65
CCN1CCN(Cc2ccc(C(=O)Nc3ccc(C)c(Oc4ccc5c(c4)CC(=O)N5)c3)cc2C(F)(F)F)CC1	KIT A829P	binding, competition with immobilised ligand	1 µM	100
CCCCN(CCCC)C(=O)CN1C[C@H](c2cc(OC)c3c(c2)OCO3)[C@@H](C(=O)O)[C@@H]1CC(C)(C)CCC	KIT D816V	cell-free assay, competition with immobilised ligand	1 µM	100
CN(C)c1nccc(-c2cnn3ncccc23)n1	KIT A829P	binding	1 µM	81
CCCOc1ccc([C@H]2[C@H](C(=O)O)[C@@H](c3ccc4c(c3)OCO4)CN2CC(=O)Nc2c(CC)cccc2CC)cc1	KIT V559D/V654A	cell-free assay, competition with immobilised ligand	1 µM	98
O=C(NCCCN1CCOCC1)c1ccc(Nc2nccc(-c3cc4ccccc4s3)n2)cc1	KIT T670I/V559D	binding, competition with immobilised ligand	1 µM	29
CN(C)C(=O)Cn1cc(-c2nc(C3(c4ccc(-c5cnc(N)nc5)cc4)CC3)no2)cn1	KIT A829P	cell-free assay, competition with immobilised ligand	1 µM	93
Nc1ncc2c(n1)-c1c([nH]c3ccc(C#CC4CC4)cc13)CCCC2	KIT V559D/V654A	binding, competition with immobilised ligand	1 µM	100
